# What was measured:
# [1] = system: glutamate/aspartate transporter (GLAST); experiment: GLAST expression in retina; format: in vivo, Sprague-Dawley rats; conditions: diabetic rats treated with SST eye drops 10 mg/mL
# Summary of the method: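 GLAST mRNA by real-time PCR, normalized to β-actin (relative quantification). For protein, paraffin retinal sections were retrieved in 10 mmol/L sodium citrate pH 6.0 and blocked 1 h at room temperature in 2% BSA/0.05% Tween PBS. They were probed with anti-GLAST 1:200, then Alexa Fluor 488 anti-rabbit (1 h), with DAPI. Fluorescence intensity was quantified as for GFAP. Rats were STZ-diabetic on daily drops or saline.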
# [2] = system: rats with streptozotocin-induced diabetes mellitus (STZ-DM); experiment: Assessment of glial activation; format: in vivo, Sprague-Dawley rats; conditions: dose-response; SST eye drops 0.5 mg/mL compared with 2 or 10 mg/mL
# Summary of the method: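 Male Sprague-Dawley rats made diabetic with STZ 60 mg/kg i.v. (glucose above 250 mg/dL). One drop daily for 14 days, plus one ~1 h before necropsy; saline vehicle; dose-response at 10, 2, 0.5 mg/mL. Paraffin retinal sections blocked in PBS/1% BSA/0.05% Triton X-100. Rabbit anti-GFAP 1:100, 36 h at 4C; Alexa Fluor 568 secondary. Scored 0–5 by GFAP extent, endfeet/GCL to ONL.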
# [3] = system: FasL, caspase-8, Bid, active caspase-3, BclxL; experiment: Proapoptotic and survival signaling in neuroretina; format: in vivo, Sprague-Dawley rats; conditions: neuroretina of diabetic rats; SST eye drops 10 mg/mL; Western blot
# Summary of the method: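 Neuroretina protein extracts were Western blotted for FasL, caspase-8, Bid, Bim, BclxL and active caspase-3, with α-tubulin as loading control. Autoradiograms were quantified by scanning densitometry as arbitrary units, means ± SD. Tissue came from STZ-diabetic rats given daily 10 mg/mL drops or saline vehicle for 14 days, and from nondiabetic controls.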
# [4] = system: rats with streptozotocin-induced diabetes mellitus (STZ-DM); experiment: Assessment of retinal apoptosis; format: in vivo, Sprague-Dawley rats; conditions: TUNEL; SST eye drops 10 mg/mL once daily, 15 days
# [5] = Ophthalmological examinations; format: in vivo, Sprague-Dawley rats; conditions: SST eye drops 10 mg/mL, 20 µL once daily; baseline and follow-up (days 7 and 13)
# Summary of the method: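 All animals had slit lamp biomicroscopy, indirect ophthalmoscopy and intraocular pressure measurement at baseline and on days 7 and 13 posttreatment. Groups were nondiabetic controls on vehicle, and STZ-diabetic (60 mg/kg i.v.) male Sprague-Dawley rats on once-daily drops of test compound (10 mg/mL) or 0.9% NaCl vehicle.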
# [6] = system: rats with streptozotocin-induced diabetes mellitus (STZ-DM); experiment: Electroretinography; format: in vivo, Sprague-Dawley rats; conditions: diabetic rats, SST eye drops 10 mg/mL once daily; scotopic
# Summary of the method: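 Scotopic ERG was recorded in both eyes before treatment and on day 14, after at least 1 h dark adaptation. Rats were under isoflurane with 0.5% proparacaine topically. b-wave amplitude and implicit time were measured to ISCEV definitions after scotopic flash (0 db). Animals were STZ-diabetic rats on daily 10 mg/mL drops or saline vehicle. Paired t test within group; means ± SD.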
# [7] = system: AMPA-induced neurotoxicity; conditions: intravitreal administration; cited from earlier work
substance,measurement,setting,value
Somatostatin [SST],diabetes-induced downregulation of GLAST gene and protein expression,[1],this downregulation was prevented
same,GLAST protein levels in comparison with nondiabetic rats,[1]; immunofluorescence,even increased
same,effect in preventing glial activation and apoptosis,[2],significantly lower than that obtained using either 2 or 10 mg/mL
same,BclxL expression,[3],greatly improved
same,ratio of apoptosis in all retinal layers vs diabetic rats treated with placebo,[4],significantly lower
same,"differences in the cornea, pupil size, or intraocular pressure among groups",[5],No significant differences
same,"b-wave amplitude, day 14 vs day −1",[6],no reduction of b-wave amplitude was observed
same,"b-wave implicit time, day 14 vs day −1",[6],did not increase
same,protection of the retina from AMPA-induced neurotoxicity,[7],protects the retina from AMPA-induced neurotoxicity
